Source: ChEMBL document CHEMBL4152257, “Discovery of novel β-carboline/acylhydrazone hybrids as potent antitumor agents and overcome drug resistance” (Eur J Med Chem, 2018)

Columns and labels:
A549/TR = assay: Antiproliferative activity against human A549/TR cells after 48 to 72 hrs by MTT assay; assay type: functional, cell-based
Method in brief: (§1)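 Cells in log phase seeded and allowed to adhere, then exposed to graded compound concentrations for 48 h or 72 h; MTT added for a further 2-3 h, formazan dissolved in DMSO. IC50 taken from dose-response curves; mean ± SD of at least three independent experiments.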

A2780S = assay: Antiproliferative activity against human A2780S cells after 48 to 72 hrs by MTT assay; assay type: functional, cell-based; method in brief: as §1
MCF7 [1] = assay: Cell cycle arrest in human MCF7 cells assessed as accumulation at G2/M phase at 30 uM after 18 hrs by propidium iodide staining based flow cytometry (reference value: 9.98%); assay type: functional
MCF7 [2] = assay: Induction of apoptosis in human MCF7 cells assessed as viable cells at 30 uM after 48 hrs by annexin V-FITC/PI dual staining based flow cytometry (reference value: 77.8%); assay type: functional; conditions: MCF7, 48 h, read-out: Activity

Compound: N#Cc1ccc(COc2cccc(/C=N/NC(=O)c3cc4c(cn3)[nH]c3ccccc34)c2)cc1
- IC50 (A549/TR): 3.13 µM
- IC50 (A2780S): 3.02 µM
- Activity (MCF7 [1]): 6.06%
- viability at 30 µM (MCF7 [2]): 50.9%
